# Compound activity deposited in PubChem BioAssay by several laboratories.
# The list is not random: actives were taken first. Their share in the collection is about 2.2%.
# miR122 inh: inhibitors of miR-122 in Huh7 cells; Huh7 miR-122 Renilla luciferase sensor, 48 h; neutral wells = 0, positive control = 100; activation (reporter increase), % at 12.5 µM; actives 0.3% (n = 340,000);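 active = mean replicate activation score at least 90 and every replicate individually at or above 90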;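 also: higher luciferase means less miR-122 activity so hits act as miR-122 inhibitors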
# NR2E3 ag-1: NR2E3 (human) agonism; GST-NR2E3/biotin-RetCOR TR-FRET, 1536-well; inhibition of corepressor binding, % at 4.78 µM; actives 0.12% (n = 320,000);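 active = percent inhibition above the cutoff of mean plus 3 SD of all tested compounds, set per screening campaign, cut at about 20% in these data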
#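 Material: NR2E3–RetCOR corepressor complex / Amount: 1.35 nM GST-NR2E3 / Medium: Tris pH 7.5 / Compound: single nominal compound dose of 4.8 µM / Incubation: 5 h at 4 °C / Technique: TR-FRET, Eu(K)-anti-GST donor, streptavidin-D2 acceptor, ex 340, em 617/671 nm / Read-out basis: percent loss of FRET ratio relative to control wells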
# NR2E3 ag-2: activates human NR2E3 receptor; Q9Y5X4; CHO-S Gal4-NCOR/VP16-NR2E3 two-hybrid, luciferase; inhibition of corepressor binding, % at 3.98 µM; actives 0.35% (n = 360,000);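 active = inhibition above the mean of all tested compounds plus 3 SD, cut at about 70% in these data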;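 also: higher means lower luciferase signal from less NR2E3 corepressor binding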
# FGF22 binding-1: shifts melting point of recombinant human FGF22; AID 651658; recombinant FGF22 thermal shift, SYPRO orange fluorescence; percent of sucrose octasulfate shift, DMSO zero; actives 1.5% (n = 340,000); activity (Tm shift, normalised), % at 9.99 µM;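 active = mean Tm shift, scaled 0 neutral to 100 positive control, at about 1.3% or above, every replicate too, limit read from the data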
# Target sequence (Q9HCT0 whole entry, looked up): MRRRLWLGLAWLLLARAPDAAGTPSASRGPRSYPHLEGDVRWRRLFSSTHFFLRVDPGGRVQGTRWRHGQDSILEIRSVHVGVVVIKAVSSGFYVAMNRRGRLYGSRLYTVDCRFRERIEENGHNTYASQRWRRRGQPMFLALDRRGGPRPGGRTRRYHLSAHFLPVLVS
# Jurkat NFkB inh: lowers PMA/ionomycin-induced NF-kB signal in Jurkat cells; inhibition, % at 4 µM; actives 0.53% (n = 330,000); AID 435003; PMA/ionomycin-induced NF-kB luciferase reporter, luminescence; in the data active = inhibition above about 50%
# 697 NFkB inh: inhibitors of the PMA/ionomycin-induced NF-kB reporter in 697 B cells; inhibition, % at 4 µM; actives 0.33% (n = 330,000); 697 B-cell NF-kB luciferase reporter, 16 h; in the data active = inhibition above about 35%
# FGF22 binding-2: FGF22 (human) binding in thermal shift | recombinant FGF22 thermal shift, SYPRO orange fluorescence | shares compounds with FGF22 binding-1 | thermal shift activity, °C (ΔTm) at 38 µM | AID 720646 | actives 2% (n = 1,000);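 active = fitted rise in melting shift crosses a set limit at or below the top valid dose tested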
# FGF22 TSA: binds human FGF22 shifting its melting temperature. shares compounds with FGF22 binding-1. Thermal shift assay, SYPRO orange, melting temperature shift. Tm shift (activity), % at 38 µM. 50 tested, under 10 active;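 active = compounds whose fitted dose curve of melting temperature shift rises past a set threshold within the tested doses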
# SYPRO no-protein: counter-screen for FGF22 binders: compound-only thermal shift, no protein | shares compounds with FGF22 binding-1 | actives 2% (n = 1,000) | AC50, µM (highest dose often 38 µM) | compound-only SYPRO orange thermal shift counter-screen;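 active = rising signal whose fitted curve reaches the 0.54 level within the top valid dose, showing a melting point, actives reach about 13 µM in these data; inactive = the rest, including activity in the opposite direction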; also: value is where the raw curve crosses a fixed level and not half-maximal
# A number is an active result; . = inactive; / = not tested or not shown.
SMILES,miR122 inh,NR2E3 ag-1,NR2E3 ag-2,FGF22 binding-1,Jurkat NFkB inh,697 NFkB inh,FGF22 binding-2,SYPRO no-protein,others
O=c1c(O)c(-c2cc(O)c(O)c(O)c2)oc2cc(O)cc(O)c12,.,.,.,1.5,.,.,.,.,
COc1cccc2sc(NN)nc12,/,.,.,.,.,.,/,/,
CC(=O)N1[C@@H](CO)[C@@H](c2ccccc2)C12CN(C(=O)c1ccccn1)C2,/,/,/,1.4,/,/,.,.,
CO[C@H]1CN(C)C(=O)c2cc(NC(C)=O)ccc2OC[C@@H](C)N(Cc2cncnc2)C[C@H]1C,.,/,/,.,/,/,/,/,
CN(Cc1ccco1)C(=O)c1cccc(S(=O)(=O)N2CCN(Cc3ccccc3)CC2)c1,.,/,.,.,/,/,/,/,
Cc1ccc(S(=O)(=O)NCCSc2nnnn2-c2ccccc2)cc1,.,.,.,34.9,.,.,.,.,
N#C[C@@H]1[C@H](c2ccccc2-c2cccc(F)c2)[C@H](CO)N1C(=O)C1CCC1,/,/,/,.,/,/,/,/,
O=C(CN1CCN(c2nc(-c3ccccc3)cs2)CC1)NNC(=O)c1ccc(Br)cc1,.,.,.,/,.,.,/,/,
C[C@@H]1CN([C@H](C)CO)C(=O)c2cc(-c3ccc(F)cc3)cnc2O[C@H]1CN(C)Cc1cncnc1,.,/,/,.,/,/,/,/,
O=C(CC1CC1)N1CC2(C1)[C@H](c1ccccc1)[C@H](CO)N2C(=O)c1cnccn1,/,/,/,1.4,/,/,.,.,
O=C(c1ccccc1)N1CC2(C1)[C@H](c1ccccc1)[C@H](CO)N2Cc1cc(F)ccc1F,/,/,/,1.3,/,/,.,.,
Cc1ccc(NC(=O)c2ccc(S(=O)(=O)NCc3cccnc3)cc2)c(C)c1,/,.,.,1.6,.,.,.,.,
CCCCN(CC)c1nc(-c2ccncc2)nc2ccccc12,.,.,.,/,.,.,/,/,
CCCNC(=O)COCc1cc(-c2ccc3c(c2)OCO3)on1,.,.,.,29,.,.,.,.,
CC(=O)c1ccc(NC(=O)Nc2cccnc2)cc1,.,/,.,1.4,.,.,.,.,FGF22 TSA=.
Cc1nn(C)c(C)c1NS(=O)(=O)c1ccc(Cl)cc1,/,.,.,.,.,.,/,/,
CCC(=O)N(C)C[C@@H]1Oc2ncc(Br)cc2C(=O)N([C@H](C)CO)C[C@@H]1C,.,/,/,.,/,/,/,/,
CN1C(=O)c2cc(NC(=O)c3cccc(F)c3)ccc2OC[C@@H]2O[C@H](CC(=O)NCc3ccccc3)CC[C@@H]21,.,/,/,2.2,/,/,.,.,
Cn1c(N)c(C(=O)COC(=O)/C=C/c2ccc(Cl)cc2)c(=O)n(C)c1=O,.,.,.,.,.,.,/,/,
O=C1N[C@H](Cc2ccccc2)COCc2cn(nn2)CC[C@@H]1Cc1ccccc1,/,/,/,.,/,/,/,/,
CNC[C@H]1Oc2ccc(NC(=O)Nc3ccc(C(F)(F)F)cc3)cc2C(=O)N([C@@H](C)CO)C[C@H]1C,.,/,/,.,/,/,/,/,
CC(=O)N1[C@H](CO)[C@@H](c2ccccc2)C12CN(C(=O)c1ccccn1)C2,/,/,/,1.3,/,/,.,.,
CCOC(=O)c1[nH]c(C)c(C(=O)NCc2ccc(Cl)cc2)c1C,.,.,.,/,.,.,/,/,
Cc1ccc(-c2nc(CS(=O)CC(=O)NCc3ccccn3)c(C)o2)cc1 (centres undefined),.,.,.,.,.,.,/,/,
Cc1cccc(NC(=O)COc2coc(CN3CCc4ccccc4C3)cc2=O)c1,.,.,.,7.0,.,.,.,.,
